From ChEMBL document CHEMBL4814076, “Discovery of a Potent and Selective Covalent Inhibitor of Bruton's Tyrosine Kinase with Oral Anti-Inflammatory Activity” (ACS Med Chem Lett, 2021)
Calls of active or inactive are those of the source. The rule behind the calls is not given here.

Key:
[1] = Clearance in Sprague-Dawley rat at 5 mg/kg, po or 1 mg/kg, iv measured upto 24 hrs by LC-MS/MS analysis; format: ADME, organism-based; conditions: in vivo
Outline: (§1)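 Rats (nonfasted; IV 1 mg/kg, PO 5 mg/kg) and dogs (fasted; IV 0.5 mg/kg, PO 2.5 mg/kg) dosed from 20% hydroxypropyl-β-cyclodextrin solution.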

[2] = biological target: Tyrosine-protein kinase HCK (Homo sapiens, UniProt P08631); experiment: Inhibition of recombinant human HCK (230 to 497 residues) using GGMEDIYFEFMGGKKK as substrate incubated for 40 mins in presence of [gamma33P]ATP by scintillation counting method
[3] = biological target: Tyrosine-protein kinase Lck (Homo sapiens, UniProt P06239); experiment: Inhibition of LCK in human CD4+ T-cells assessed as reduction in anti-CD3/anti-CD28 induced IL-2 secretion at 10 uM incubated for 60 mins followed by anti-CD3/anti-CD28 stimulation and measured after 18 hrs by ELISA; format: tissue-based; conditions: CD4+ve Th, time 19.0 hrs
Outline: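 Anti-CD3/anti-CD28 stimulation of T cells. IL-2 secretion measured with compound tested up to 10 μM. An ITK inhibitor served as positive control.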

[4] = biological target: Tyrosine-protein kinase Fgr (Homo sapiens, UniProt P09769); experiment: Inhibition of recombinant human FGR (2 to end residues) using poly(Glu, Tyr) 4:1 as substrate incubated for 40 mins in presence of [gamma33P]ATP by scintillation counting method
[5] = Tmax in Sprague-Dawley rat at 5 mg/kg, po measured upto 24 hrs by LC-MS/MS analysis; format: ADME, organism-based; conditions: in vivo; outline: as §1
[6] = Clearance in Beagle dog at 2.5 mg/kg, po or 0.5 mg/kg, iv measured upto 24 hrs by LC-MS/MS analysis; format: ADME, organism-based, Canis lupus familiaris; conditions: in vivo; outline: as §1
[7] = Volume of distribution at steady state in Beagle dog at 2.5 mg/kg, po or 0.5 mg/kg, iv measured upto 24 hrs by LC-MS/MS analysis; format: ADME, organism-based, Canis lupus familiaris; conditions: in vivo, read-out: Vdss; outline: as §1
[8] = Tmax in Beagle dog at 2.5 mg/kg, po measured upto 24 hrs by LC-MS/MS analysis; format: ADME, organism-based, Canis lupus familiaris; conditions: in vivo; outline: as §1
[9] = biological target: T1, Tyrosine-protein kinase BTK (Homo sapiens, UniProt Q06187); experiment: Inhibition of BTK in human whole blood assessed as inhibition of IgM-induced B-cell activation; format: tissue-based
[10] = biological target: Receptor tyrosine-protein kinase erbB-4 (Homo sapiens, UniProt Q15303); experiment: Inhibition of recombinant human ERBB4 (706 to 991 residues) using poly(Glu, Tyr) 4:1 as substrate incubated for 40 mins in presence of [gamma33P]ATP by scintillation counting method
[11] = biological target: T1, Tyrosine-protein kinase BTK; experiment: Irreversible covalent inhibition of recombinant unphosphorylated human GST-tagged BTK kinase domain (389 to 659 residues) expressed in insect cells assessed as protein-compound adduct formation under native conditions by HPLC analysis
Outline: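 BTK protein incubated with compound. Adduct mass measured under denaturing and nondenaturing conditions.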

[12] = biological target: T2, Tyrosine-protein kinase TXK (Homo sapiens, UniProt P42681); experiment: Inhibition of recombinant human TXK (256 to end residues) using GEEPLYWSFPAKKK as substrate incubated for 40 mins in presence of [gamma33P]ATP by scintillation counting method
T2 sequence (P42681 whole entry): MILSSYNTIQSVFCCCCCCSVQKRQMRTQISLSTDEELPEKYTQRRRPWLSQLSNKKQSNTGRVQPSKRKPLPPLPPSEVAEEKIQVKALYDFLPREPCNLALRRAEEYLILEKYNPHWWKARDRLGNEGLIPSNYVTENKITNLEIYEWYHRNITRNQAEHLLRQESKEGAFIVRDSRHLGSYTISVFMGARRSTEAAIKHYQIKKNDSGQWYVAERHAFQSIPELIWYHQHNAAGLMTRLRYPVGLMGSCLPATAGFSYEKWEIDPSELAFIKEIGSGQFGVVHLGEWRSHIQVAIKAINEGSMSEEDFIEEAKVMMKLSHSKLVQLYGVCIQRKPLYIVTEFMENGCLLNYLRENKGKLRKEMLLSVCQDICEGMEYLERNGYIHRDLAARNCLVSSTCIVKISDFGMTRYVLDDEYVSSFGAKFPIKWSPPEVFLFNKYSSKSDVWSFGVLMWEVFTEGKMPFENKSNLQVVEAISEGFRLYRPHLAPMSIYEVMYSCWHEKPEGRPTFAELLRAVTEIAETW

[13] = biological target: Proto-oncogene tyrosine-protein kinase Src (Homo sapiens, UniProt P12931); experiment: Inhibition of recombinant human SRC (1 to 530 residues) using GGEEEEYFELVKKKK as substrate incubated for 40 mins in presence of [gamma33P]ATP by scintillation counting method
[14] = Half life in Sprague-Dawley rat at 1 mg/kg, iv measured upto 24 hrs by LC-MS/MS analysis; format: ADME, organism-based; conditions: in vivo; outline: as §1

T1 sequence (Q06187 whole entry, the tested form may be a part): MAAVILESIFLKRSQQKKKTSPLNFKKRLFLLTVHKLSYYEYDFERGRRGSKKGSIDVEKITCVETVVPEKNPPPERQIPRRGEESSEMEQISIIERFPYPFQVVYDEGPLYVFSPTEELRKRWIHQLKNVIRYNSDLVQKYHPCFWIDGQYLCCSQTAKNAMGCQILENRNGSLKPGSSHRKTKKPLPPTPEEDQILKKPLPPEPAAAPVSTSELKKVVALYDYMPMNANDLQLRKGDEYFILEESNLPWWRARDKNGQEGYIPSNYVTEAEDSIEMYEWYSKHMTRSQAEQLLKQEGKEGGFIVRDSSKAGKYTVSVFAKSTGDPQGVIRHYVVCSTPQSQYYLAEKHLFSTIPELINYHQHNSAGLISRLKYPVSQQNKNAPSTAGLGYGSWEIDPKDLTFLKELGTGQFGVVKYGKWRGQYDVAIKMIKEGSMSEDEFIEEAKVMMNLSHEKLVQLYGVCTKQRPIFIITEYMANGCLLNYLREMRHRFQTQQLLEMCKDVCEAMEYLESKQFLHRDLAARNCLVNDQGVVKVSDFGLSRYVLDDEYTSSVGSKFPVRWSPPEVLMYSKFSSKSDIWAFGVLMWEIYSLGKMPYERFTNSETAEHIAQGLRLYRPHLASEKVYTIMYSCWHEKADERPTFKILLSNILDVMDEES
Receptor tyrosine-protein kinase erbB-4, sequence (Q15303 whole entry, the tested form may be a part): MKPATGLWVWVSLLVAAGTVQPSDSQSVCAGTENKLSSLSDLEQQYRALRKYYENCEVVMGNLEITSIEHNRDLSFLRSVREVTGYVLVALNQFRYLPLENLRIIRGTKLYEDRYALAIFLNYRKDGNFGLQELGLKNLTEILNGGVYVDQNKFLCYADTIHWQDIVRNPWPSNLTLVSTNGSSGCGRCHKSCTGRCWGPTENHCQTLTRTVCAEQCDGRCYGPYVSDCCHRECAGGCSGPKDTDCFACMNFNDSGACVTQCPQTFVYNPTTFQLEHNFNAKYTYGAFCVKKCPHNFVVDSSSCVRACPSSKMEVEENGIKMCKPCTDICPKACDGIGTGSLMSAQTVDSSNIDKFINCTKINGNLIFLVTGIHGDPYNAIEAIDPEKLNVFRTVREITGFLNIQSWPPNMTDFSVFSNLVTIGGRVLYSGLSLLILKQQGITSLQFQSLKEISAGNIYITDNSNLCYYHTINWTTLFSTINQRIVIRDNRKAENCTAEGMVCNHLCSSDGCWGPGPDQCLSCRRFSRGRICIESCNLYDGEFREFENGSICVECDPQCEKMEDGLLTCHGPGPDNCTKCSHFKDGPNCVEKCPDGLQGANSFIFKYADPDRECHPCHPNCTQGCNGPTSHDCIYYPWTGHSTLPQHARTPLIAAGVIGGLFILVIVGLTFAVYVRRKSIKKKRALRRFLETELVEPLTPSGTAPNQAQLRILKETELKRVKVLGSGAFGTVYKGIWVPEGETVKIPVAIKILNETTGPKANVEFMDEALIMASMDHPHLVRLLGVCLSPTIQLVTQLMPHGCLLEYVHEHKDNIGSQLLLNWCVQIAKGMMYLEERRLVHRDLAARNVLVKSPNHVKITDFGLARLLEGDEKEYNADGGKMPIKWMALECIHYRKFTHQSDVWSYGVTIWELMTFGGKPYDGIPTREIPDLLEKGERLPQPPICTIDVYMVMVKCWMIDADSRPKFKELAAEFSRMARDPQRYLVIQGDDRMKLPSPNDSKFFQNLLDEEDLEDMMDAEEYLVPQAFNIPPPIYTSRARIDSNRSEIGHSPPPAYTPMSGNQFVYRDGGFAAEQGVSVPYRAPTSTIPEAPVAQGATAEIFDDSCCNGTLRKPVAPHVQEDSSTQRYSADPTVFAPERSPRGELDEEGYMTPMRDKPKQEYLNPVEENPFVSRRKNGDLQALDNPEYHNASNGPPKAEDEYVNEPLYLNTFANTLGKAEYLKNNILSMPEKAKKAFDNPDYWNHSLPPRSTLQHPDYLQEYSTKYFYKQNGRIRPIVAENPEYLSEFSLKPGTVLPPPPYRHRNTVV
Tyrosine-protein kinase HCK, sequence (P08631 whole entry, the tested form may be a part): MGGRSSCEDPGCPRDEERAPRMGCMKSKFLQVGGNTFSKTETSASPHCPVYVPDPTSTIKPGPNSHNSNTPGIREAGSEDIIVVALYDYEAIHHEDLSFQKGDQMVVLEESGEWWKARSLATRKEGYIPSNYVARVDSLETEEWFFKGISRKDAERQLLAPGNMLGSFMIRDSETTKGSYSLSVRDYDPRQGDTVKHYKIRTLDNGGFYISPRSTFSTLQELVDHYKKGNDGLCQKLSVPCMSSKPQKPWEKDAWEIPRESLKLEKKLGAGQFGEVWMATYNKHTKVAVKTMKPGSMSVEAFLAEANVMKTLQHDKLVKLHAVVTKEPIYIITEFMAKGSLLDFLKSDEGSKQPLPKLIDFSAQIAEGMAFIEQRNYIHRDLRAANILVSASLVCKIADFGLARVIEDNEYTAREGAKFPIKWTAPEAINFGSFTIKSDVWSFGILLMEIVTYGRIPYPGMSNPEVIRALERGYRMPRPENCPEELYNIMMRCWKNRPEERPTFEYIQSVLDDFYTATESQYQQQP
Tyrosine-protein kinase Lck, sequence (P06239 2-509 limits assumed): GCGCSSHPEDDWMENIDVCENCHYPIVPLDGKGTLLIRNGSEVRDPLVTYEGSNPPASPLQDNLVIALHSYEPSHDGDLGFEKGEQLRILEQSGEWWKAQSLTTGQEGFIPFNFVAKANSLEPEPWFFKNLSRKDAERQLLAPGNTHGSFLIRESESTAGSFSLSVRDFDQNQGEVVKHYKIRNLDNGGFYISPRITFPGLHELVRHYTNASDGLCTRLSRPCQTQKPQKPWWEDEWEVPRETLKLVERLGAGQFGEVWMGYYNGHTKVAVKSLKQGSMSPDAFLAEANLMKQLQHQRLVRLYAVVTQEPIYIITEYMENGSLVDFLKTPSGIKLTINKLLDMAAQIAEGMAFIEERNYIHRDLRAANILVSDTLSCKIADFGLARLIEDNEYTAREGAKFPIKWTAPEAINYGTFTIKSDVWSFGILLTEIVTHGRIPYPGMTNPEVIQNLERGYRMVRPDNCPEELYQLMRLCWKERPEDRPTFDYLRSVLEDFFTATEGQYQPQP
Tyrosine-protein kinase Fgr, sequence (P09769 whole entry): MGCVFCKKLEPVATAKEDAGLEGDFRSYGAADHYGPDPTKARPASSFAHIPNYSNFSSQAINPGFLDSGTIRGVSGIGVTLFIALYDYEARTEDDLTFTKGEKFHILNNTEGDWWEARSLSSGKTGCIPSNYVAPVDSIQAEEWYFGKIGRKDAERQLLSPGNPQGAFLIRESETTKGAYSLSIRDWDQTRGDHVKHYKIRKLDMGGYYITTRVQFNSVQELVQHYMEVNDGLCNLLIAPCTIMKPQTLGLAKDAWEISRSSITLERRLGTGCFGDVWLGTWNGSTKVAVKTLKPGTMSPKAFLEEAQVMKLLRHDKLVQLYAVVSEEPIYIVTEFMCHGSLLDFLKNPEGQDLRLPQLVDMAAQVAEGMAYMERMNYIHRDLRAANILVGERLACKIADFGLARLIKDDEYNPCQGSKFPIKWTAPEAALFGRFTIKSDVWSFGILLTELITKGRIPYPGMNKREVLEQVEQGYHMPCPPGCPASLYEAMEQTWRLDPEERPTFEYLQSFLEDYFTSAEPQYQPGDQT
Proto-oncogene tyrosine-protein kinase Src, sequence (P12931 2-536 limits assumed): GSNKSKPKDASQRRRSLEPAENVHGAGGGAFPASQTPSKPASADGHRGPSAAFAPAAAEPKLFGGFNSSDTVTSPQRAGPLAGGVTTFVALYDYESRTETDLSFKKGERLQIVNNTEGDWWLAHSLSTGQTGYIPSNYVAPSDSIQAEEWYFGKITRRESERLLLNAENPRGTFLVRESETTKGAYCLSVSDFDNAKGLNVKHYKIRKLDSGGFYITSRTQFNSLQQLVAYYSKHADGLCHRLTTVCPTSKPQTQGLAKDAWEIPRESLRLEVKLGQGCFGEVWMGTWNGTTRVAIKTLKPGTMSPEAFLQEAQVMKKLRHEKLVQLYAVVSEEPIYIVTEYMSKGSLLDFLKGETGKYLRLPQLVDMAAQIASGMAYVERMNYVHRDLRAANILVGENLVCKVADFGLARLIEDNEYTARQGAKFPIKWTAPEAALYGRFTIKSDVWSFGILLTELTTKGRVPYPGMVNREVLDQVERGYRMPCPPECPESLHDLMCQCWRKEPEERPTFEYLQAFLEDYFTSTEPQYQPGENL

clearance [1]: 39.6 mL/min/kg
IC50 [2]: > 30 µM
inhibition [3]: inactive
IC50 [4]: 4.76 µM
Tmax [5]: 60 min
clearance [6]: 8 mL/min/kg
Vd [7]: 1.1 L/kg
Tmax [8]: 48 min
IC50 [9]: 0.084 µM
IC50 [10]: 0.377 µM
inhibition [11]: Active
IC50 [12]: 1.77 µM
IC50 [13]: 3.49 µM
half-life [14]: 18 min
SMILES: C=CC(=O)N1CC[C@@H](NC(=O)c2sc3nccc4c3c2NC(=O)N4c2ccc(Oc3ccccc3)cc2C)C1
